# From article PMC5010991 (Molecular cancer therapeutics, 2016)
# Tests used:
# T98G cells [1] = experiment: Cell number using WST-1; type: cell-based, human; conditions: for reduction of cell number: T98G, 10 µM, WST-1
# Outline: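 T98G cells (ATCC, STR-authenticated, under 6 months in culture) grown in DMEM or RPMI with 10% FBS, 100 U/mL penicillin and 100 µg/mL streptomycin at 37°C, 5% CO2. Cells exposed to test compound at 10 µM, with nocodazole or paclitaxel (10 µM each) run in parallel. Cell number followed over 72 hrs by WST-1 per kit protocol. Mean ± SEM of at least 3 independent experiments.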
# T98G cells [2] = experiment: Live cell imaging of EB3-GFP on assembling MTs; type: cell-based, human; conditions: nocodazole 1 µM, by 15 min
# Outline: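 T98G cells transfected with EB3-GFP and RFP-CenpB to mark growing MT plus ends and centromeres. Treated with test compound (0.5 or 3 µM) or nocodazole (1 µM). Movies of 30 sec at 500 ms intervals were taken on a deconvolution microscope starting 10 min after drug addition. Images were deconvolved, and MT assembly rates were tracked in interphase cells.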
# bovine brain tubulin = experiment: Cell-free MT assembly assay with purified tubulin; type: biochemical
# [3] = system: MDA-MB-231 breast cancer cells; experiment: Viability of positive-control breast cancer cells; type: cell-based; conditions: MDA-MB-231, by 72 hrs
Compound,"effect of caspase-3 inhibition on the antineoplastic action of ST-11 (T98G cells [1]; Z-DEVD-FMK 10 µM, 15 min preincubation, ST-11 10 µM)",assembling MTs in live cells (T98G cells [2]),reduction of cell number (T98G cells [1]; 12 hrs),reduction of cell number (T98G cells [1]; 72 hrs),level of free tubulin (bovine brain tubulin),viability [3]
Z-DEVD-FMK,blocked the antineoplastic action of ST-11,–,–,–,–,–
COC(=O)Nc1nc2ccc(C(=O)c3cccs3)cc2[nH]1 [nocodazole],–,abolished all assembling MTs,10–15%,34%,triggered an increase the free tubulin,–
CC(=O)O[C@H]1C(=O)[C@@]2(C)[C@H]([C@H](OC(=O)c3ccccc3)[C@]3(O)C[C@H](OC(=O)[C@H](O)[C@@H](NC(=O)c4ccccc4)c4ccccc4)C(C)=C1C3(C)C)[C@]1(OC(C)=O)CO[C@@H]1C[C@@H]2O [paclitaxel],–,–,10–15%,inactive,decrease in free tubulin levels,reduced the viability
